From ChEMBL document CHEMBL1123779, “Modifications of primaquine as antimalarials. 4. 5-Alkoxy derivatives of primaquine” (J Med Chem, 1987)

Assays:
Plasmodium berghei [1] = experiment: Blood schizonticidal antimalarial activity in the trophozoite-induced Plasmodium berghei infection in mice (Mus musculus) at 20 mg/kg; type: functional; parameters: unit not given beside the values
Summary of the method: (§1)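 Run at the Rane Laboratory in mice infected with blood-induced P. berghei, five animals per group. Activity is the increase in mean survival time over untreated infected controls. A compound counts as active when treated-group MST is more than twice the control MST. Cures are mice surviving at 60 days postinfection.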

Plasmodium cynomolgi [2] = experiment: Cures in Plasmodium cynomolgi infected Rhesus monkeys (Macaca mulatta) on 0.1 mg/kg/day after 7 days (x7); cured 0 of 2; type: functional
Plasmodium berghei [3] = experiment: (§2) Suppressive blood schizonticidal antimalarial activity evaluated in the trophozoite-induced Plasmodium berghei infection in mice (Mus musculus) at a dose 640 mg/kg given as number of toxic deaths; type: toxicity, organism-based; parameters: dose 640 mg/kg; conditions: in vivo
Summary of the method: (§3)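 Rane Laboratory mouse test with blood-induced P. berghei infection, five mice per group. Toxic deaths are deaths occurring before the 6th day postinfection.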

Mus musculus [4] = experiment: (§4) Suppressive blood schizonticidal antimalarial activity evaluated in the trophozoite-induced Plasmodium berghei infection in mice (Mus musculus) at a dose 160 mg/kg; type: ADME, organism-based; parameters: dose 160 mg/kg; conditions: in vivo; summary of the method: as §1
Mus musculus [5] = experiment: Suppressive blood schizonticidal antimalarial activity evaluated in the trophozoite-induced Plasmodium berghei infection in mice (Mus musculus) at a dose 10 mg/kg; type: functional; summary of the method: as §1
Plasmodium cynomolgi [6] = experiment: Cures in Plasmodium cynomolgi infected Rhesus monkeys (Macaca mulatta) on 1 mg/kg/day after 7 days; cured 3 of 3; type: functional
Mus musculus [7] = experiment: Suppressive blood schizonticidal antimalarial activity evaluated in the trophozoite-induced Plasmodium berghei infection in mice (Mus musculus) at a dose 320 mg/kg given as no. of toxic deaths; type: functional; summary of the method: as §3
Mus musculus [8] = experiment: (§5) Suppressive blood schizonticidal antimalarial activity evaluated in the trophozoite-induced Plasmodium berghei infection in mice (Mus musculus) at a dose 80 mg/kg; type: ADME, organism-based; parameters: dose 80 mg/kg; conditions: in vivo; summary of the method: as §1
Plasmodium cynomolgi [9] = experiment: Cures in Plasmodium cynomolgi infected Rhesus monkeys (Macaca mulatta) on 10.0 mg/kg/day after 7 days; cured 1 of 1; type: functional
Mus musculus [10] = experiment: Suppressive blood schizonticidal antimalarial activity evaluated in the trophozoite-induced Plasmodium berghei infection in mice (Mus musculus) at a dose 40 mg/kg; type: functional; parameters: unit not given beside the values; summary of the method: as §1
Plasmodium cynomolgi [11] = experiment: Cures in Plasmodium cynomolgi infected Rhesus monkeys (Macaca mulatta) on 0.316 mg/kg/day after 7 days; cures 2 of 2; type: functional
Plasmodium cynomolgi [12] = experiment: Cures in Plasmodium cynomolgi infected Rhesus monkeys (Macaca mulatta) on 1 mg/kg/day after 7 days; cured 0 of 2; type: functional
Mus musculus [13] = experiment: Suppressive blood schizonticidal antimalarial activity evaluated in the trophozoite-induced Plasmodium berghei infection in mice (Mus musculus) at a dose 640 mg/kg given as no. of cures; type: functional
Summary of the method: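 Run at the Rane Laboratory with blood-induced P. berghei infections in mice, five animals per group. A cure is a mouse surviving to 60 days postinfection. Deaths before day 6 are recorded separately as toxic deaths. Activity is scored from the increase in mean survival time over untreated controls, and counts as active when treated MST is more than twice control MST.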

Plasmodium cynomolgi [14] = experiment: Cures in Plasmodium cynomolgi infected Rhesus monkeys (Macaca mulatta) on 10.0 mg/kg/day after 7 days; cured 2 of 2; type: functional
Mus musculus [15] = experiment: Suppressive blood schizonticidal antimalarial activity evaluated in the trophozoite-induced Plasmodium berghei infection in mice (Mus musculus) at a dose 320 mg/kg; type: functional; summary of the method: as §1
Mus musculus [16] = experiment: as §4; type: functional; summary of the method: as §1
Mus musculus [17] = experiment: as §5; type: functional; parameters: unit not given beside the values; summary of the method: as §1
Plasmodium cynomolgi [18] = experiment: Cures in Plasmodium cynomolgi infected Rhesus monkeys (Macaca mulatta) on 0.316 mg/kg/day after 7 days; cured 0 of 2; type: functional
Plasmodium cynomolgi [19] = experiment: Cures in Plasmodium cynomolgi infected Rhesus monkeys (Macaca mulatta) on 0.316 mg/kg/day after 7 days; cured 1 of 2; type: functional
Mus musculus [20] = experiment: as §2; type: ADME, organism-based; parameters: dose 640 mg/kg; conditions: in vivo; summary of the method: as §3
Plasmodium cynomolgi [21] = experiment: Cures in Plasmodium cynomolgi infected Rhesus monkeys (Macaca mulatta) on 1 mg/kg/day after 7 days; cured 1 of 1; type: functional
Mus musculus [22] = experiment: Suppressive blood schizonticidal antimalarial activity evaluated in the trophozoite-induced Plasmodium berghei infection in mice (Mus musculus) at a dose 160 mg/kg given as no. of toxic deaths; type: functional; summary of the method: as §3

CCCOc1c(OC)cc(NC(C)CCCN)c2ncccc12 (stereo not given)
Delta MST (Plasmodium berghei [1]): 4.5
Cures/no. of animals (Plasmodium cynomolgi [2]): 0
Toxic deaths (Plasmodium berghei [3]): 5
Toxic deaths (Mus musculus [4]): 5
Delta MST (Mus musculus [5]): 3.7
Cures/no. of animals (Plasmodium cynomolgi [6]): 3
Toxic deaths (Mus musculus [7]): 5
Toxic deaths (Mus musculus [8]): 1
Cures/no. of animals (Plasmodium cynomolgi [9]): 1
Delta MST (Mus musculus [10]): 8.3
Cures/no. of animals (Plasmodium cynomolgi [11]): 2

COc1cc(NC(C)CCCN)c2nccc(C)c2c1 (stereo not given)
Cures/no. of animals (Plasmodium cynomolgi [12]): 2
Delta MST (Plasmodium berghei [1]): 3.1
Cures (Mus musculus [13]): 3
Cures/no. of animals (Plasmodium cynomolgi [14]): 2
Delta MST (Mus musculus [15]): 10
Delta MST (Mus musculus [16]): 9
Delta MST (Mus musculus [17]): 5.5
Delta MST (Mus musculus [10]): 4.9
Cures/no. of animals (Plasmodium cynomolgi [18]): 0

CCCCCOc1c(OC)cc(NC(C)CCCN)c2ncccc12 (stereo not given)
Cures/no. of animals (Plasmodium cynomolgi [19]): 1
Delta MST (Plasmodium berghei [1]): 4.7
Cures/no. of animals (Plasmodium cynomolgi [2]): 0
Delta MST (Mus musculus [5]): 4.3
Toxic deaths (Mus musculus [20]): 2
Delta MST (Mus musculus [17]): 4.7
Toxic deaths (Mus musculus [7]): 5
Delta MST (Mus musculus [10]): 6.1
Cures/no. of animals (Plasmodium cynomolgi [21]): 1
Toxic deaths (Mus musculus [22]): 4
